Results from ChEMBL document CHEMBL1135904, “Toward an optimal joint recognition of the S1' subsites of endothelin converting enzyme-1 (ECE-1), angiotensin converting enzyme (ACE), and neutral endopeptidase (NEP)” (J Med Chem, 2002).

Tests used:
[1] = target: T1, Angiotensin-converting enzyme (Rattus norvegicus, UniProt P47820); assay: Inhibition of Angiotensin I converting enzyme (ACE) purified from rat testis
T1 sequence (P47820 whole entry): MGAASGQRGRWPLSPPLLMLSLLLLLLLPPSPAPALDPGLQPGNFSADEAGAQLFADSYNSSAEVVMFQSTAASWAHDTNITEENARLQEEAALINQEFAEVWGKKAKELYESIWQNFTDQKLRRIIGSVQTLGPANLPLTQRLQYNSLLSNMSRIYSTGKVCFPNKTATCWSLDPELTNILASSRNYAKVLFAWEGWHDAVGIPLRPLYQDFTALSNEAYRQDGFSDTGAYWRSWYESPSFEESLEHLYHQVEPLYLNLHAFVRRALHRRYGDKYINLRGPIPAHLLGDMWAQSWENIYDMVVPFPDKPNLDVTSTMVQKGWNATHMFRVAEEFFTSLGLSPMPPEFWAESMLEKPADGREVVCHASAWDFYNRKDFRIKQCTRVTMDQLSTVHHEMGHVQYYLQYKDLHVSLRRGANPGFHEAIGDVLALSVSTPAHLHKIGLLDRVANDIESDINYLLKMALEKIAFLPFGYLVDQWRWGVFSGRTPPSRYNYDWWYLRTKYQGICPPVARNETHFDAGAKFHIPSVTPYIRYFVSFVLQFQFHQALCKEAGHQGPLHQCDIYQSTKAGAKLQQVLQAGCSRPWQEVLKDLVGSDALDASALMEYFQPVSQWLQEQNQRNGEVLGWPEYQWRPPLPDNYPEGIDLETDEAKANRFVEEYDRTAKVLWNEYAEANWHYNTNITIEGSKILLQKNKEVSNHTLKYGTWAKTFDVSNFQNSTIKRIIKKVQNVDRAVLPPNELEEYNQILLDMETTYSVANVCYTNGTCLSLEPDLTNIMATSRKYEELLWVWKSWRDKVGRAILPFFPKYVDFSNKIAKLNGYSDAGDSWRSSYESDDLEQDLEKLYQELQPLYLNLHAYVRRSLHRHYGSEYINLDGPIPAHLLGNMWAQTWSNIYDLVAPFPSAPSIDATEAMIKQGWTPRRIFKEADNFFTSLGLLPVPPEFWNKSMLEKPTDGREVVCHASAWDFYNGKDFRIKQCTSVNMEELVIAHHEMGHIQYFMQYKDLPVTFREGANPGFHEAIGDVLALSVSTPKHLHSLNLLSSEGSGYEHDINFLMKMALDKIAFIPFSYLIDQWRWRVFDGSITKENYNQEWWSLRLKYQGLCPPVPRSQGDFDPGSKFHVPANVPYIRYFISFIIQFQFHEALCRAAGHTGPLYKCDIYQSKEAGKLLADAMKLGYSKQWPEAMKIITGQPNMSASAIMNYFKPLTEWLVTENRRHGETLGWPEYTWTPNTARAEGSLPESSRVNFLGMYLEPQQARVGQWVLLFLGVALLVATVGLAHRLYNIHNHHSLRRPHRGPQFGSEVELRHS
Outline: (§1)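 ACE purified from rat testis, final 0.02 pmol/100 µL, preincubated 10 min at 37 °C with or without various inhibitor concentrations in 50 mM Tris/HCl/NaCl 1% pH 7.4. Then 50 µM N-Cbz-Phe-His-Leu (Km 50 µM) added for 30 min. Stopped with 2 N NaOH and diluted with water. Released His-Leu measured fluorometrically.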

[2] = target: T2, Endothelin-converting enzyme 1 (Homo sapiens, UniProt P42892); assay: Inhibition activity towards human recombinant Endothelin-converting enzyme 1 (hECE-1c) expressed in Cos-7 cells; assay type: cell-based
T2 sequence (P42892 whole entry): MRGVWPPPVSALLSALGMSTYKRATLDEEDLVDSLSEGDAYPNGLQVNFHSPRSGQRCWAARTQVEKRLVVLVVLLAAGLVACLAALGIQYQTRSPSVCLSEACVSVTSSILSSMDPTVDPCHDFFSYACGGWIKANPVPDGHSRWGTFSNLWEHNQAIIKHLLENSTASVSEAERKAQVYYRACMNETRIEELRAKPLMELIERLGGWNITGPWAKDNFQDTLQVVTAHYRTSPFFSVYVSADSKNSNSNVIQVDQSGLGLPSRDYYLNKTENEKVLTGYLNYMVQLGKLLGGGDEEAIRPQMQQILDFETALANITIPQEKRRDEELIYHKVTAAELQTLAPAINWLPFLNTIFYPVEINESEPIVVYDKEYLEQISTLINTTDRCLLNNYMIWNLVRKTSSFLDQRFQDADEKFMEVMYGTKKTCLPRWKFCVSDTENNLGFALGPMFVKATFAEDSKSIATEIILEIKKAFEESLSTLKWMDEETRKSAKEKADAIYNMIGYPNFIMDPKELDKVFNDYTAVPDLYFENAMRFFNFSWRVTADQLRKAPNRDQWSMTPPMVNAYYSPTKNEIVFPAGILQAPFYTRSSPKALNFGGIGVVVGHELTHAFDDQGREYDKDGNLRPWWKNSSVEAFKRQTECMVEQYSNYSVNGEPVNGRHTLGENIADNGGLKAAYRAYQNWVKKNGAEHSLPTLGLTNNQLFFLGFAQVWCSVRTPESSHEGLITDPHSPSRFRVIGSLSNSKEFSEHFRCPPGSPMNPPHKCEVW
Outline: (§2)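 Recombinant human ECE-1c from Cos-7 cells, 4 µg total protein per well, preincubated 10 min at 37 °C in 50 mM tris-maleate pH 6-8 with or without rising inhibitor concentrations. Reaction started with 20 µM (Pya21-(p-NO2)Phe22)bigET(19-35) (Km 20 µM), run 1 h at 37 °C, stopped by cooling. Fluorescence read at ex 340/em 400 nm.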

Neprilysin [3] = target: T3, Neprilysin (Oryctolagus cuniculus, UniProt P08049); assay: Inhibition of neutral endopeptidase (NEP) isolated from rabbit kidney
T3 sequence (P08049 whole entry): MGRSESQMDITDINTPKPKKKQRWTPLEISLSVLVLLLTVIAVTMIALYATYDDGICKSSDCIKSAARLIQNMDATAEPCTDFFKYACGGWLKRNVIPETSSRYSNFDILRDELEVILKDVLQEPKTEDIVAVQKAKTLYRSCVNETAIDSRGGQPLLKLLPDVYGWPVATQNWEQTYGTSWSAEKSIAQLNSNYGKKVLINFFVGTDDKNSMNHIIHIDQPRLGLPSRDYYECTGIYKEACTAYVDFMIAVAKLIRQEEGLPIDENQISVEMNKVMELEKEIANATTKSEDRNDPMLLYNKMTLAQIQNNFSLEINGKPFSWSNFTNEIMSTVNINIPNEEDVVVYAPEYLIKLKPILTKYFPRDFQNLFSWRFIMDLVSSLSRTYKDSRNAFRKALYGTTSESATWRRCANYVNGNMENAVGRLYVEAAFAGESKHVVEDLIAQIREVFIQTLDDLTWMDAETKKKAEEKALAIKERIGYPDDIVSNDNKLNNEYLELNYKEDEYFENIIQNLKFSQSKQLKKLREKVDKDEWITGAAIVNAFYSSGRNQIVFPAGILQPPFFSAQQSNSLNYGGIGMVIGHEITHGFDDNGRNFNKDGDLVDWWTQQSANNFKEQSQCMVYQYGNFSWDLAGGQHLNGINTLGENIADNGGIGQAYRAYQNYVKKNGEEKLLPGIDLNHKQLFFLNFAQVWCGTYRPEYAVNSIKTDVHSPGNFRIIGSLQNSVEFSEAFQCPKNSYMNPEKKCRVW
Outline: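 Rabbit kidney NEP purified to homogeneity, final 250 ng/mL, preincubated 10 min at 37 °C with or without rising inhibitor concentrations in 50 mM Tris-HCl pH 7.4. Then 50 µM DGPA (Dansyl-Gly-(p-NO2)Phe-β-Ala; Km 37 µM) added for 1 h. Stopped with DMSO. Fluorescence read at ex 340/em 530 nm.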

Neprilysin [4] = target: T3, Neprilysin; assay: Inhibition of neutral endopeptidase (NEP)
Outline: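 NEP purified from rabbit kidney (final 250 ng/mL) preincubated 10 min at 37 °C with or without increasing inhibitor concentrations in 50 mM Tris-HCl pH 7.4. Reaction stopped after 1 h with DMSO.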

[5] = target: T1, Angiotensin-converting enzyme; assay: Inhibition of Angiotensin I converting enzyme (ACE); outline: as §1
[6] = target: T2, Endothelin-converting enzyme 1; assay: Inhibition of Endothelin-converting enzyme 1 (ECE); outline: as §2

| Structure (SMILES) | Ki [1] | Ki [2] | Ki (Neprilysin [3]) | Ki (Neprilysin [4]) | Ki [5] | Ki [6] |
| --- | --- | --- | --- | --- | --- | --- |
| O=C(O)[C@H](Cc1c[nH]c2ccccc12)NC(=O)[C@H](CS)[C@@H]1CCc2ccccc21 | 170 nM | 680 nM | 27 nM |  |  |  |
| O=C(O)[C@H](Cc1c[nH]c2ccccc12)NC(=O)[C@@H](CS)[C@@H]1CCc2ccccc21 | 41 nM | 1140 nM | 10 nM |  |  |  |
| C[C@@H](c1ccccc1)[C@@H](CS)C(=O)N[C@@H](Cc1c[nH]c2ccccc12)C(=O)O | 33 nM | 200 nM | 2.4 nM |  |  |  |
| O=C(O)[C@H](Cc1c[nH]c2ccccc12)NC(=O)[C@@H](CS)[C@H]1CCc2ccccc21 | 10 nM | 290 nM | 2.1 nM |  |  |  |
| O=C(O)[C@H](Cc1c[nH]c2ccccc12)NC(=O)[C@H](CS)[C@H]1CCc2ccccc21 | 43 nM | 26 nM | 0.7 nM |  |  |  |
| O=P(O)(O)C(CCc1cccc2ccccc12)N[C@@H](Cc1ccc(-c2ccccc2)cc1)c1nnn[nH]1 (stereo not given in full) |  |  |  | 2.2 nM | > 10000 nM | 10.8 nM |
| CC(c1ccc(-c2ccccc2)cc1)C(CS)C(=O)N[C@@H](Cc1c[nH]c2ccccc12)C(=O)O (stereo not given in full) | 62 nM | 220 nM | 4.8 nM |  |  |  |
| O=C(O)C(Cc1c[nH]c2ccccc12)NC(=O)C(CS)c1cccc2ccccc12 (stereo not given) | 150 nM | 1560 nM | 22 nM |  |  |  |
| O=C(O)[C@H](Cc1c[nH]c2ccccc12)NC(=O)[C@H](CS)[C@@H]1CCCc2ccccc21 | 134 nM | 1240 nM | 43 nM |  |  |  |
| O=C(O)C(Cc1c[nH]c2ccccc12)NC(=O)C(CS)c1cccc(-c2ccccc2)c1 (stereo not given) | 150 nM | 900 nM | 35 nM |  |  |  |
| CC(c1ccccc1)C(CS)C(=O)NC(Cc1c[nH]c2ccccc12)C(=O)O (stereo not given) | 40 nM | 300 nM | 3 nM |  |  |  |
| C[C@H](c1ccccc1)[C@@H](CS)C(=O)N[C@@H](Cc1c[nH]c2ccccc12)C(=O)O | 290 nM | 580 nM | 5 nM |  |  |  |
| C[C@H](c1ccc(-c2ccccc2)cc1)[C@H](CS)C(=O)N[C@@H](Cc1c[nH]c2ccccc12)C(=O)O | 65 nM | 110 nM | 30 nM |  |  |  |
| CC(c1cccc2ccccc12)C(CS)C(=O)NC(Cc1c[nH]c2ccccc12)C(=O)O (stereo not given) | 79 nM | 600 nM | 51 nM |  |  |  |
| C[C@H](c1ccc(-c2ccccc2)cc1)[C@@H](CS)C(=O)N[C@@H](Cc1c[nH]c2ccccc12)C(=O)O | 330 nM | 190 nM | 5 nM |  |  |  |
| O=C(O)C(Cc1c[nH]c2ccccc12)NC(=O)C(CS)C1CCCc2ccccc21 (stereo not given) | 18 nM | 300 nM | 4.5 nM |  |  |  |
| O=C(O)[C@H](Cc1c[nH]c2ccccc12)NC(=O)[C@H](CS)[C@H]1CCCc2ccccc21 | 76 nM | 250 nM | 3 nM |  |  |  |
| O=C(O)C(Cc1c[nH]c2ccccc12)NC(=O)C(CS)c1ccc(-c2ccccc2)cc1 (stereo not given) | 77 nM | 4150 nM | 135 nM |  |  |  |
| O=C(O)C(Cc1c[nH]c2ccccc12)NC(=O)C(CS)C1CCc2ccccc21 (stereo not given) | 20 nM | 100 nM | 1.8 nM |  |  |  |
| O=C(O)[C@H](Cc1c[nH]c2ccccc12)NC(=O)[C@@H](CS)[C@H]1CCCc2ccccc21 | 10 nM | 190 nM | 3 nM |  |  |  |
| O=C(N[C@@H](Cc1c[nH]c2ccccc12)C(=O)O)C(CS)[C@@H]1CCCc2ccccc21 (stereo not given in full) | 26 nM | 670 nM | 8 nM |  |  |  |
| O=C(O)C(Cc1c[nH]c2ccccc12)NC(=O)C(CS)C(c1ccccc1)c1ccccc1 (stereo not given) |  |  |  | 140 nM | 250 nM | > 10000 nM |
| C[C@@H](c1ccc(-c2ccccc2)cc1)[C@H](CS)C(=O)N[C@@H](Cc1c[nH]c2ccccc12)C(=O)O | 38 nM | 920 nM | 35 nM |  |  |  |
| C[C@@H](c1ccc(-c2ccccc2)cc1)[C@@H](CS)C(=O)N[C@@H](Cc1c[nH]c2ccccc12)C(=O)O | 130 nM | 135 nM | 1.5 nM |  |  |  |
| C[C@H](c1ccccc1)[C@H](CS)C(=O)N[C@@H](Cc1c[nH]c2ccccc12)C(=O)O | 29 nM | 100 nM | 2.2 nM |  |  |  |
| CC(c1ccc2ccccc2c1)C(CS)C(=O)NC(Cc1c[nH]c2ccccc12)C(=O)O (stereo not given) | 47 nM | 980 nM | 5.4 nM |  |  |  |
| C[C@@H](c1ccccc1)[C@H](CS)C(=O)N[C@@H](Cc1c[nH]c2ccccc12)C(=O)O | 15 nM | 780 nM | 2.5 nM |  |  |  |
| C[C@H](CS)C(=O)N1CCC[C@H]1C(=O)O [CAPTOPRIL] |  |  |  | > 1000 nM |  | > 10000 nM |
| O=C(O)CNC(=O)C(CS)Cc1ccccc1 (stereo not given) [THIORPHAN] |  |  |  |  | > 100 nM | > 10000 nM |
